Measured values: publication PMC4327942 (Chemistry & biology, 2010)

Tests used:
[1] = tested on: HIF ODD-luciferase reporter; assay: HTS of SH-SY5Y ODD-luc reporter cells, 384-well, 10 μM compound, 3 hr; type: cell-based, human; settings: for activation at 10 µM: Homo sapiens, SH-SY5Y, 3 h, read-out: reporter activation (%)
[2] = Iron binding by displacement of calcein from its complex with iron; type: physicochemical; settings: for ka, association rate constant for iron binding: calcein-iron complex 1 μM:1 μM, oxyquinoline 5-20 μM; for Kd: read-out: KFe, apparent iron binding constant, calcein displacement, 5 mM Tris-HCl buffer (pH 7.5)
[3] = tested on: HIF ODD-luciferase reporter; assay: ODD-luc reporter activation, concentration titration in 96-well plates; type: cell-based, human; settings: SH-SY5Y; for IC50: Homo sapiens, read-out: IC50 (reporter activation); for “Lag,” (concentration lag of reporter titration curve): ODD-luc reporter
[4] = tested on: cortical neurons; assay: Neuroprotection in HCA; type: cell-based, rat; settings: HCA model
In short: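 Forebrain neurons from E17 Sprague-Dawley rat embryos were plated at 10^6 cells/ml in 96-well plates. After 16 hr they were rinsed with warm PBS and moved to MEM containing 5 mM HCA plus test compound (0.25-2 μM). Incubation ran 24 hr or longer, until HCA-only controls reached 90% death. Viability was read by MTT.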

[5] = 10 μM, 3 hr, SH-SY5Y-ODD-luc cells

N[C@@H](Cc1ccc(O)c(O)c1)C(=O)O [L-Dopa]
reporter activation (fold) [1, 5]: 3 fold | activation at 10 µM [1]: 21%

O=C1/C(=N\Nc2nccs2)C(c2ccccc2)=NN1c1ccccc1 [I, (Z)-1,3-diphenyl-4-(thiazol-2-yl-hydrazono)-1H-pyrazol-5(4H)-one]
activation at 10 µM [1]: 86%

O=C1/C(=N\Nc2nc3ccccc3s2)C(c2ccccc2)=NN1c1ccccc1 [(Z)-4-(benzo[d]thiazol-2-yl-hydrazono)-1,3-diphenyl-1H-pyrazol-5(4H)-one]
activation at 10 µM [1]: 70%

NNc1nc(-c2ccccc2)cc(-c2ccccc2)n1 [II, 2-hydrazinyl-4,6-diphenylpyrimidine]
reporter activation (fold) [1, 5]: 6.7 fold | activation at 10 µM [1]: 64% | iron chelation properties in solution (in words) [2]: no iron chelation properties in solution

Cc1cc(C2CCCCC2)n(O)c(=O)c1 [Ciclopirox, ciclopirox]
increase of background signal for the wild-type ODD-luc reporter (PYIP line) ([1]; 10 μM, 3 hr incubation): 10 fold | reporter signal as % of the threshold value (control line AYIA) ([1]; 10 μM, 3 hr incubation, PYIP line): ~50% | ka, association rate constant for iron binding [2]: 300 ± 50 M⁻¹ s⁻¹ | Kd [2]: 80 ± 20 nM | IC50 [3]: 4.5 ± 0.5 µM | “Lag,” (concentration lag of reporter titration curve) [3]: 2 ± 0.5 µM

S=C(Nc1ccccc1)Nc1nccs1 [III, 1-phenyl-3-(1,3-thiazol-2-yl)thiourea]
reporter activation (fold) [1, 5]: 5 fold | activation at 10 µM [1]: 41%

O=C(C=C(O)c1ccccc1)c1ccccc1O [2′β-dihydroxychalcone]
reporter activation (fold) [1, 5]: 7.5 fold | reporter activation (%) ([1]; 10 μM, 3 hr, SH-SY5Y-ODD-luc cells, ciclopirox = 100%, DMSO = 0%): 71%

Oc1cccc2cccnc12 [Oxyquinoline, 8-hydroxyquinoline]
times less potent as neuroprotectants (versus compounds 7 and 8) [4]: 20-40 times | reporter activation (fold) [1, 5]: 4-5 fold | activation at 10 µM [1]: 35 to 45% | ka, association rate constant for iron binding [2]: 110 ± 20 M⁻¹ s⁻¹ | Kd [2]: 200 ± 50 nM | IC50 [3]: 10 ± 1 µM | “Lag,” (concentration lag of reporter titration curve) [3]: 4 ± 0.5 µM
